Measurements: paper PMC3046310 (Bioconjugate chemistry, 2010)
Entries after “also recorded” stand apart in the source; their conditions may differ.

How the values were obtained:
[1] = test system: B16F10 murine melanoma; assay: Biodistribution in C57BL/6 mice bearing B16F10 tumors; assay type: in vivo
Procedure, shortened: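 Male C57BL/6 mice, 5–6 weeks old, were given 1 × 10^6 B16F10 cells in the right flank. At tumor diameter ~8 mm, 110–130 μCi (4.07–4.81 MBq) 18F tracer in PBS (0.01 M, pH 7.4) was injected i.v. into the tail vein. Mice (n=3) were killed by CO2 at 1, 2 and 4 h p.i. Tumor, blood and organs were weighed and γ-counted, giving %ID/g. Groups were compared by unpaired Student's t-test.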

[2] = test system: A375M human melanoma; assay: Biodistribution in Foxn1 nude mice bearing A375M tumors; assay type: in vivo
[3] = test system: B16F10 tumors; assay: Small-animal PET imaging of mice bearing B16F10 tumors; assay type: in vivo, murine; settings: for PET tumor delineation / image quality: B16F10 tumors, 1 and 2 h p.i.
Procedure, shortened: (§1)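 Mice bearing B16F10 or A375M tumors received 110–130 μCi (4.07–4.81 MBq) 18F tracer via the tail vein. At 1 and 2 h p.i., mice under 2% isoflurane were placed prone for 5-min static small-animal PET scans, reconstructed by 2D OSEM without attenuation correction. ROIs drawn on decay-corrected coronal images were converted to %ID/g using a calibration constant, assuming 1 g/mL tissue density.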

[4] = test system: A375M melanoma; assay: Small-animal PET imaging of mice bearing A375M tumors; assay type: in vivo, human
Procedure, shortened: as §1

[5] = biological target: T1, MC1R (Mus musculus, UniProt Q01727); assay: In vitro cell binding assay; set-up: species or system murine; settings: B16F10 cells
T1 sequence (Q01727 whole entry): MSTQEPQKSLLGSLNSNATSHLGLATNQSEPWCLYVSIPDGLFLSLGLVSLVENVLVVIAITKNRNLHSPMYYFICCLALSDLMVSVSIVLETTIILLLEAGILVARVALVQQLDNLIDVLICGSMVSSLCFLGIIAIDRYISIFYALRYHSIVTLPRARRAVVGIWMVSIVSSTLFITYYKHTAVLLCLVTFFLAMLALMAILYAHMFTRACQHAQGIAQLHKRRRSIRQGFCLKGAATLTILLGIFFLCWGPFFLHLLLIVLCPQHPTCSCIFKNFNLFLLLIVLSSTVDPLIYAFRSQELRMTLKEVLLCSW
Procedure, shortened: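 B16F10 cells were grown in high-glucose DMEM with 10% FBS and penicillin/streptomycin at 37 °C and 5% CO2. Cells (0.5 × 10^6) were resuspended in DMEM with 25 mM HEPES, 0.2% BSA and 0.3 mM 1,10-phenanthroline. They were incubated for 90 min at 37 °C with test compound (10^−12–10^−6 M) and ~40,000 cpm 125I-(Tyr2)-NDP. Cells were washed three times with ice-cold PBS and counted. IC50 was taken as the competitor concentration giving 50% inhibition of radioligand binding.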

[6] = biological target: T1, MC1R; settings: previous studies; ref [19]; cited from earlier work
[7] = C57BL/6 mice, B16F10, 2 h p.i., i.v. 110-130 μCi, mean ± SD, n = 3
[8] = Foxn1 nude mice, A375M, 2 h p.i., i.v. 110-130 μCi, mean ± SD, n = 3

CC(=O)N[C@H](CCCCNC(=O)C(C)F)C(=O)N[C@@H](CS)C(=O)N[C@@H](CS)C(=O)N[C@@H](CCC(=O)O)C(=O)N[C@@H](Cc1c[nH]cn1)C(=O)N[C@H](Cc1ccccc1)C(=O)N[C@@H](CCCNC(=N)N)C(=O)N[C@@H](Cc1c[nH]c2ccccc12)C(=O)N[C@@H](CS)C(=O)N[C@@H](CCCNC(=N)N)C(=O)N1CCC[C@H]1C(=O)N[C@H](C(N)=O)C(C)C (some centres unmarked) [^18F-FP-RMSH-1]
Muscle uptake ([1]; B16F10 model): low uptake in muscle
blood clearance ([1]; B16F10 model): rapid blood clearance
lung and liver uptake compared with ^18F-FB-RMSH-1 ([1]; B16F10 model): much lower uptake in lung and liver
tumor-to-blood and tumor-to-muscle ratios compared with ^18F-FB-RMSH-1 ([1]; B16F10 model): Much higher tumor-to-blood and tumor-to-muscle ratios
kidney uptake compared with ^18F-FB-RMSH-1 ([1]; B16F10 tumor bearing mice, P < 0.05): lower kidney uptake
Tumor / Muscle uptake ratio [1, 7]: 9.36 ± 3.98
A375M tumor uptake compared with B16F10 tumors ([2]; 2 h p.i., P < 0.01): significantly lower than in B16F10 tumors
Heart uptake [2, 8]: 0.41 ± 0.19 %ID/g
Intestine uptake [2, 8]: 0.40 ± 0.19 %ID/g
Liver uptake [2, 8]: 0.69 ± 0.21 %ID/g
Pancreas uptake [2, 8]: 0.78 ± 0.49 %ID/g
PET liver and kidney uptake ([3]; B16F10, 1 and 2 h p.i.): moderate to high uptake in liver and kidney
PET tumor delineation / image quality [3]: Improved quality of PET images; also recorded: clearly delineated over the background at 1 and 2 h p.i
PET tumor uptake and tumor-to-background ratio, A375M ([4]; 1 and 2 h, compared with B16F10 tumor bearing mice): much lower tumor uptake and poor tumor-to-background ratio
PET kidney activity accumulation, A375M ([4]; 1 and 2 h p.i.): high activity accumulation in kidneys
PET visibility of A375M tumor ([4]; 1 and 2 h p.i.): barely discernable; also recorded: barely noticeable

CC(=O)N[C@H](CCCCNC(=O)C(C)F)C(=O)N[C@@H](CS)C(=O)N[C@@H](CS)C(=O)N[C@@H](CCC(=O)O)C(=O)N[C@@H](Cc1c[nH]cn1)C(=O)N[C@H](Cc1ccccc1)C(=O)N[C@@H](CCCNC(=N)N)C(=O)N[C@@H](Cc1c[nH]c2ccccc12)C(=O)N[C@@H](CS)C(=O)N[C@@H](CCCNC(=N)N)C(=O)N1CCC[C@H]1C(=O)N[C@H](C(N)=O)C(C)C (some centres unmarked) [^18F-FP-RMSH-2]
liver and lung uptake compared with ^18F-FB-RMSH-2, B16F10 ([1]; "in both models" (P < 0.05), B16F10 model): lower
Blood uptake [1, 7]: 0.31 ± 0.11 %ID/g
Bone uptake [1, 7]: 0.52 ± 0.08 %ID/g
Brain uptake [1, 7]: 0.04 ± 0.01 %ID/g
Heart uptake [1, 7]: 0.21 ± 0.06 %ID/g
Intestine uptake [1, 7]: 0.91 ± 0.33 %ID/g
Lung uptake [1, 7]: 0.64 ± 0.15 %ID/g
Muscle uptake [1, 7]: 0.20 ± 0.05 %ID/g
Pancreas uptake [1, 7]: 0.10 ± 0.03 %ID/g
Spleen uptake [1, 7]: 0.53 ± 0.03 %ID/g
Stomach uptake [1, 7]: 0.42 ± 0.14 %ID/g
Tumor / Blood uptake ratio [1, 7]: 2.74 ± 0.80
Tumor / Muscle uptake ratio [1, 7]: 3.98 ± 1.09
liver uptake compared with ^18F-FP-RMSH-1 ([1]; biodistribution, 2 h): higher uptake in liver
liver and lung uptake compared with ^18F-FB-RMSH-2, A375M ([2]; "in both models" (P < 0.05), A375M model): lower
liver and kidney uptake compared with ^18F-FP-RMSH-1, A375M ([2]; A375M model, P < 0.05): higher uptake in liver and kidney
Blood uptake [2, 8]: 0.20 ± 0.09 %ID/g
Bone uptake [2, 8]: 0.25 ± 0.12 %ID/g
Brain uptake [2, 8]: 0.04 ± 0.01 %ID/g
Heart uptake [2, 8]: 0.18 ± 0.07 %ID/g
Intestine uptake [2, 8]: 0.17 ± 0.00 %ID/g
Liver uptake [2, 8]: 1.66 ± 0.08 %ID/g
Lung uptake [2, 8]: 0.47 ± 0.21 %ID/g
Muscle uptake [2, 8]: 0.10 ± 0.02 %ID/g
Pancreas uptake [2, 8]: 0.09 ± 0.01 %ID/g
Spleen uptake [2, 8]: 0.27 ± 0.03 %ID/g
Stomach uptake [2, 8]: 0.52 ± 0.50 %ID/g
Tumor / Blood uptake ratio [2, 8]: 2.90 ± 0.04
Tumor / Muscle uptake ratio [2, 8]: 6.40 ± 2.66
PET tumor uptake compared with ^18F-FP-RMSH-1 ([3]; B16F10, 1 and 2 h, ROI quantification, P < 0.01): much lower tumor uptake
PET liver and kidney uptake ([3]; B16F10, 1 and 2 h p.i.): moderate to high uptake in liver and kidney
PET kidney uptake compared with ^18F-FP-RMSH-1 ([3]; B16F10, 1 and 2 h p.i., ROI quantification, n = 3, P < 0.01): much higher uptake in kidney
PET tumor delineation / image quality [3]: much less prominent tumor uptake

CC(=O)N[C@H](CCCCNC(=O)C(C)F)C(=O)N[C@@H](CS)C(=O)N[C@@H](CS)C(=O)N[C@@H](CCC(=O)O)C(=O)N[C@@H](Cc1c[nH]cn1)C(=O)N[C@H](Cc1ccccc1)C(=O)N[C@@H](CCCNC(=N)N)C(=O)N[C@@H](Cc1c[nH]c2ccccc12)C(=O)N[C@@H](CS)C(=O)N[C@@H](CCCNC(=N)N)C(=O)N1CCC[C@H]1C(=O)N[C@H](C(N)=O)C(C)C (some centres unmarked) [^19F-FP-RMSH-1]
receptor binding affinity [5]: within low nM range

CC(=O)N[C@H](CCCCNC(=O)C(C)F)C(=O)N[C@@H](CS)C(=O)N[C@@H](CS)C(=O)N[C@@H](CCC(=O)O)C(=O)N[C@@H](Cc1c[nH]cn1)C(=O)N[C@H](Cc1ccccc1)C(=O)N[C@@H](CCCNC(=N)N)C(=O)N[C@@H](Cc1c[nH]c2ccccc12)C(=O)N[C@@H](CS)C(=O)N[C@@H](CCCNC(=N)N)C(=O)N1CCC[C@H]1C(=O)N[C@H](C(N)=O)C(C)C (some centres unmarked) [^19F-FP-RMSH-2]
receptor binding affinity [5]: within low nM range

Ac-d,Lys-ReCCMSH(Arg^11) (sidechain bridge or staple) [RMSH-1]
MC1R binding affinity of unconjugated RMSH isomers [6]: high MC1R binding affinity in nanomolar (nM) range

Ac-d,Lys-ReCCMSH(Arg^11) (sidechain bridge or staple) [RMSH-2]
MC1R binding affinity of unconjugated RMSH isomers [6]: high MC1R binding affinity in nanomolar (nM) range
